Here are results for seven molecules from ChEMBL document CHEMBL1135941, “Synthesis and biological activity of the new 5-fluorocytosine derivatives, 5'-deoxy-N-alkyloxycarbonyl-5-fluorocytosine-5'-carboxylic acid” (Bioorg Med Chem Lett, 2002).

One series deals with SK-OV-3. The series is described as follows: Inhibitory concentration of compound for cytotoxicity against SK-OV-3 human ovarian cells was determined. It is filed as functional, cell-based. In short, it runs like this:
(§1)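 MTT cytotoxicity assay on human cancer cell lines: A549 (lung), SK-OV-3 (ovarian), HCT15 (colon) and SK-MEL-2 (melanoma). Cells were incubated with compound for 3 days before the MTT read-out. Activity is reported as IC50 in μg/mL.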

In another series the test system is A549. The series is described as follows: Inhibitory concentration of compound for cytotoxicity against […] human lung cells was determined. It is filed as functional, cell-based. In short, it runs like this: as §1
The next series has as its system HCT-15. Put plainly: Inhibitory concentration of compound for cytotoxicity against HCT15 human colon cells was determined. It is filed as functional, cell-based. The procedure, abridged: as §1
A further series has as its system SK-MEL-2. Put plainly: Inhibitory concentration of compound for cytotoxicity against SK-MEL-2 human melanoma cells was determined. The series is classed as functional, cell-based. In short, it runs like this:
as §1

Series [1] in a line: Toxicity by oral administration of single dose in mice. The settings on record: mouse, in vivo.
In series [2] the test system is Mus musculus. Put plainly: In vivo mean survival time of L1210 leukemic BDF1 mice when compound (0.67 mmol/kg/day) was administered orally.
Series [3] has as its system Mus musculus. The series is described as follows: In vivo mean survival time of L1210 leukemic BDF1 mice when compound (0.0032 mmol/kg/day) was administered orally.
Series [4] has as its system Mus musculus. The series is described as follows: In vivo mean survival time of L1210 leukemic BDF1 mice when compound (0.016 mmol/kg/day) was administered orally.
Series [5] is described as follows: Toxicity by oral administration of single dose in mice for 21 days. The following applies: mouse, in vivo, 504 h.
The test system of series [6] is Mus musculus. The series is described as follows: Percent increase in life span of L1210 leukemic BDF1 mice when compound (0.15 nmol/kg/day) was administered intravenously. It is filed as functional.
In series [7] the test system is Mus musculus. Put plainly: In vivo mean survival time of L1210 leukemic BDF1 mice when compound (0.23 nmol/kg/day) was administered intravenously. It is filed as functional.

Molecules are shown by their SMILES. Values after ≈ are worked out from the molar mass of the structure shown. Values joined by “and” are separate entries in the source; they are usually repeats but may differ in a detail not shown here. Identical values can stand only once.

As for `C#CCOC(=O)Nc1nc(=O)n(C2O[C@H](C(=O)O)[C@@H](O)[C@H]2O)cc1F` (stereo partly specified), the IC50 is 0.005 µg/mL (≈ 0.014 µM) in the series with SK-OV-3, 0.005 µg/mL (≈ 0.014 µM) with A549, 0.04 µg/mL (≈ 0.112 µM) with HCT-15 and 0.007 µg/mL (≈ 0.0196 µM) in the series on SK-MEL-2. The same molecule came in with an LD50 in [1] of 12 mg/kg.

For `CCCCCOC(=O)Nc1nc(=O)n(C2O[C@H](C(=O)O)[C@@H](O)[C@H]2O)cc1F` (stereo partly specified), the IC50 in the series on SK-OV-3 stood at 0.03 µg/mL (≈ 0.0771 µM); in the series on A549, 0.17 µg/mL (≈ 0.437 µM); with HCT-15 it was 0.12 µg/mL (≈ 0.308 µM); with SK-MEL-2 it was 0.03 µg/mL (≈ 0.0771 µM). This molecule also came in with an MST in the series with Mus musculus [2] of 11.3 days.

`O=C(Nc1nc(=O)n(C2O[C@H](C(=O)O)[C@@H](O)[C@H]2O)cc1F)Oc1ccccc1` (stereo partly specified): the IC50 in the series with SK-OV-3 was determined as 0.12 µg/mL (≈ 0.304 µM); in the series with A549, 0.55 µg/mL (≈ 1.39 µM); in the series with HCT-15, 0.39 µg/mL (≈ 0.987 µM); in the series on SK-MEL-2, 0.1 µg/mL (≈ 0.253 µM).

With `O=C(Nc1nc(=O)n(C2O[C@H](C(=O)O)[C@@H](O)[C@H]2O)cc1F)OCc1ccccc1` (stereo partly specified), the IC50 amounted to 0.07 µg/mL (≈ 0.171 µM) in the series on SK-OV-3, 0.37 µg/mL (≈ 0.904 µM) in the series with A549, 0.17 µg/mL (≈ 0.415 µM) with HCT-15 and 0.1 µg/mL (≈ 0.244 µM) in the series on SK-MEL-2.

On to `CCOC(=O)Nc1nc(=O)n(C2O[C@H](C(=O)O)[C@@H](O)[C@H]2O)cc1F` (stereo partly specified), for which the IC50 is 0.16 µg/mL (≈ 0.461 µM) in the series with SK-OV-3, 0.49 µg/mL (≈ 1.41 µM) in the series on A549, 0.47 µg/mL (≈ 1.35 µM) in the series on HCT-15 and 0.16 µg/mL (≈ 0.461 µM) in the series with SK-MEL-2.

With `C=CCOC(=O)Nc1nc(=O)n(C2O[C@H](C(=O)O)[C@@H](O)[C@H]2O)cc1F` (stereo partly specified), the IC50 in the series on SK-OV-3 is 0.008 µg/mL (≈ 0.0223 µM); in the series with A549, 0.04 µg/mL (≈ 0.111 µM); in the series on HCT-15 it was 0.032 µg/mL (≈ 0.0891 µM); with SK-MEL-2, 0.008 µg/mL (≈ 0.0223 µM). The MST in the series on Mus musculus [3] worked out at 22.1 days; in the series on Mus musculus [4] it was 24.8 days. Also, the LD50 worked out at 650 mg/kg in series [1] and 22 mg/kg/day in series [5].

For `O=c1[nH]cc(F)c(=O)[nH]1` [FLUOROURACIL], the concentration for half-maximal inhibition (IC50) with SK-OV-3 is 0.03 µg/mL (≈ 0.231 µM); in the series on A549, 0.26 µg/mL (≈ 2 µM); in the series with HCT-15 it was 0.11 µg/mL (≈ 0.846 µM); in the series with SK-MEL-2, 0.63 µg/mL (≈ 4.84 µM). Besides, the ILS in the series on Mus musculus [6] was 87.5% and 62.5%. Further, the MST in the series with Mus musculus [7] is 16.5 days and 14.3 days.

As a reminder, the IC50 is the concentration that gives 50% inhibition. One may read the LD50 as the dose at which mortality reaches 50%. One may read the ILS as how much longer treated animals lived than controls. Low values mean little gain in survival, high ones much gain in survival.
